Measurements: ChEMBL document CHEMBL4334479, “Trichocadinins B-G: Antimicrobial Cadinane Sesquiterpenes from Trichoderma virens QA-8, an Endophytic Fungus Obtained from the Medicinal Plant Artemisia argyi” (2019)
Converted amounts (≈) assume the structure as drawn. The source made the active and inactive calls. No cut-off for these calls is given here.

Assays:
Type in all cases: functional
Pseudomonas aeruginosa = experiment: Antibacterial activity against Pseudomonas aeruginosa QDIO 4 by microplate XTT assay
Outline: (§1)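 Bacterial strains tested in a microplate assay with chloramphenicol as the positive control. Activity is reported as MIC in μg/mL.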

Vibrio parahaemolyticus = experiment: Antibacterial activity against Vibrio parahaemolyticus QDIO 8 by microplate XTT assay; outline: as §1
Aeromonas hydrophila = experiment: Antibacterial activity against Aeromonas hydrophila QDIO 1 by microplate XTT assay; outline: as §1
Vibrio harveyi = experiment: Antibacterial activity against Vibrio harveyi QDIO 7 by microplate XTT assay; outline: as §1
Vibrio vulnificus = experiment: Antibacterial activity against Vibrio vulnificus QDIO 9 by microplate XTT assay; outline: as §1
Escherichia coli = experiment: Antibacterial activity against Escherichia coli EMBLC 1 by microplate XTT assay; outline: as §1
Edwardsiella tarda = experiment: Antibacterial activity against Edwardsiella tarda QDIO 2 by microplate XTT assay; outline: as §1
Micrococcus luteus = experiment: Antibacterial activity against Micrococcus luteus QDIO 3 by microplate XTT assay; outline: as §1
Vibrio anguillarum = experiment: Antibacterial activity against Vibrio anguillarum QDIO 6 by microplate XTT assay; outline: as §1
Fusarium solani = experiment: Antifungal activity against Fusarium solani QDAU 15 by microplate XTT assay
Outline: (§2)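 Plant-pathogenic fungi, provided by Qingdao Agricultural University, were tested in a microplate assay with amphotericin B as the positive control.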

Cytospora mali = experiment: Antifungal activity against Valsa mali QDAU 13 by microplate XTT assay; outline: as §2
[1] = (§3) Antifungal activity against Fusarium oxysporum f.sp. radicis-lycopersici QDAU 5 by microplate XTT assay; outline: as §2
[2] = system: Colletotrichum gloeosporioides; experiment: Antifungal activity against Glomerella cingulata QDAU 2 by microplate XTT assay; outline: as §2
[3] = system: Ceratobasidium cornigerum; experiment: Antifungal activity against Ceratobasidium cornigerum QDAU 8 by microplate XTT assay; outline: as §2
[4] = system: Fusarium oxysporum f. sp. cucumerinum; experiment: Antifungal activity against Fusarium oxysporum f.sp.cucumerinum QDAU 16 by microplate XTT assay; outline: as §2
[5] = system: Botryosphaeria berengeriana; experiment: Antifungal activity against Physalospora pyricola Nose QDAU 12 by microplate XTT assay; outline: as §2
[6] = system: Colletotrichum gloeosporioides; experiment: Antifungal activity against Colletotrichum gloeosporioides Penz-QDAU 9 by microplate XTT assay; outline: as §2
Fusarium graminearum = experiment: Antifungal activity against Fusarium graminearum QDAU 10 by microplate XTT assay
Outline: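 Plant-pathogenic fungal strain supplied by Qingdao Agricultural University; MIC determined by microplate assay with amphotericin B as positive control.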

Penicillium digitatum = experiment: Antifungal activity against Penicillium digitatum QDAU 11 by microplate XTT assay; outline: as §2
Bipolaris maydis = experiment: Antifungal activity against Helminthosporium maydis QDAU 18 by microplate XTT assay; outline: as §2
Alternaria solani = experiment: Antifungal activity against Alternaria solani QDAU 14 by microplate XTT assay; outline: as §2
Bipolaris sorokiniana = experiment: Antifungal activity against Bipolaris sorokiniana QDAU 7 by microplate XTT assay; outline: as §2
[7] = (§4) Antifungal activity against Fusarium oxysporum f.sp.momordicae QDAU 17 by microplate XTT assay; outline: as §2
[8] = system: Fusarium oxysporum f. sp. radicis-lycopersici; experiment: as §3; outline: as §2
[9] = system: Fusarium oxysporum f. sp. momordicae; experiment: as §4; outline: as §2

Work on O=C(N[C@H](CO)[C@H](O)c1ccc([N+](=O)[O-])cc1)C(Cl)Cl [CHLORAMPHENICOL] yielded an MIC (Pseudomonas aeruginosa) of 2 µg/mL (≈ 6.19 µM), an MIC (Vibrio parahaemolyticus) of 4 µg/mL (≈ 12.4 µM) and an MIC (Aeromonas hydrophila) of 4 µg/mL (≈ 12.4 µM). It also gave an MIC (Vibrio harveyi) of 1 µg/mL (≈ 3.09 µM), an MIC (Vibrio vulnificus) of 1 µg/mL (≈ 3.09 µM) and an MIC (Escherichia coli) of 2 µg/mL (≈ 6.19 µM). The MIC (Edwardsiella tarda) was 0.5 µg/mL (≈ 1.55 µM), the MIC (Micrococcus luteus) was 4 µg/mL (≈ 12.4 µM) and the MIC (Vibrio anguillarum) was 1 µg/mL (≈ 3.09 µM).
With C[C@@H]1[C@H](O)[C@@H](C)/C=C/C=C/C=C/C=C/C=C/C=C/C=C/[C@H](O[C@@H]2O[C@H](C)[C@@H](O)[C@H](N)[C@@H]2O)C[C@@H]2O[C@](O)(C[C@@H](O)C[C@@H](O)[C@H](O)CC[C@@H](O)C[C@@H](O)CC(=O)O[C@H]1C)C[C@H](O)[C@H]2C(=O)O [AMPHOTERICIN B] the MIC (Fusarium solani) was 4 µg/mL (≈ 4.33 µM), the MIC (Cytospora mali) was 8 µg/mL (≈ 8.66 µM) and the MIC [1] was 2 µg/mL (≈ 2.16 µM). The MIC [2] was 0.5 µg/mL (≈ 0.541 µM), the MIC [3] was 8 µg/mL (≈ 8.66 µM) and the MIC [4] was 0.5 µg/mL (≈ 0.541 µM). It also gave an MIC [5] of 2 µg/mL (≈ 2.16 µM), an MIC [6] of 0.5 µg/mL (≈ 0.541 µM) and an MIC (Fusarium graminearum) of 2 µg/mL (≈ 2.16 µM). For the same compound, the MIC (Penicillium digitatum) was 2 µg/mL (≈ 2.16 µM), the MIC (Bipolaris maydis) was 2 µg/mL (≈ 2.16 µM) and the MIC (Alternaria solani) was 2 µg/mL (≈ 2.16 µM). The MIC (Bipolaris sorokiniana) was 0.5 µg/mL (≈ 0.541 µM) and the MIC [7] was 1 µg/mL (≈ 1.08 µM).
With CC(C)[C@H]1CCC(=O)c2cc(O)c(C(=O)O)cc21 the MIC (Fusarium solani) was “inactive”, the MIC (Pseudomonas aeruginosa) was “inactive” and the MIC (Cytospora mali) was “inactive”. For the same compound, the MIC (Vibrio parahaemolyticus) was “inactive”, the MIC (Aeromonas hydrophila) was “inactive” and the MIC [8] was “inactive”. For the same compound, the MIC [2] was “inactive”, the MIC [3] was “inactive” and the MIC (Vibrio harveyi) was “inactive”. For the same compound, the MIC [4] was 64 µg/mL (≈ 258 µM), the MIC [5] was 4 µg/mL (≈ 16.1 µM) and the MIC [6] was “inactive”. For the same compound, the MIC (Fusarium graminearum) was “inactive”, the MIC (Vibrio vulnificus) was “inactive” and the MIC (Escherichia coli) was “inactive”. The MIC (Edwardsiella tarda) was 1 µg/mL (≈ 4.03 µM), the MIC (Penicillium digitatum) was “inactive” and the MIC (Bipolaris maydis) was “inactive”. For the same compound, the MIC (Alternaria solani) was “inactive”, the MIC (Micrococcus luteus) was “inactive” and the MIC (Bipolaris sorokiniana) was “inactive”. For the same compound, the MIC (Vibrio anguillarum) was 2 µg/mL (≈ 8.06 µM) and the MIC [9] was “inactive”.
For C=C1CC[C@H](C(C)C)[C@@H]2C=C(C(=O)O)CC[C@H]12, the MIC (Fusarium solani) was “inactive”, the MIC (Pseudomonas aeruginosa) was 4 µg/mL (≈ 17.1 µM) and the MIC (Cytospora mali) was 32 µg/mL (≈ 137 µM). The MIC (Vibrio parahaemolyticus) was 8 µg/mL (≈ 34.1 µM), the MIC (Aeromonas hydrophila) was 8 µg/mL (≈ 34.1 µM) and the MIC [1] was 64 µg/mL (≈ 273 µM). The MIC [2] was 1 µg/mL (≈ 4.27 µM), the MIC [3] was “inactive” and the MIC (Vibrio harveyi) was 2 µg/mL (≈ 8.53 µM). The MIC [4] was 16 µg/mL (≈ 68.3 µM), the MIC [5] was 8 µg/mL (≈ 34.1 µM) and the MIC [6] was “inactive”. For the same compound, the MIC (Fusarium graminearum) was “inactive”, the MIC (Vibrio vulnificus) was 64 µg/mL (≈ 273 µM) and the MIC (Escherichia coli) was 8 µg/mL (≈ 34.1 µM). For the same compound, the MIC (Edwardsiella tarda) was “inactive”, the MIC (Penicillium digitatum) was “inactive” and the MIC (Bipolaris maydis) was “inactive”. The MIC (Alternaria solani) was “inactive”, the MIC (Micrococcus luteus) was 32 µg/mL (≈ 137 µM) and the MIC (Bipolaris sorokiniana) was “inactive”. For the same compound, the MIC (Vibrio anguillarum) was “inactive” and the MIC [9] was “inactive”.
For CC(C)[C@H]1CC[C@@H](C)[C@]2(O)CCC(C(=O)O)=C[C@H]12, the MIC (Fusarium solani) was “inactive”, the MIC (Pseudomonas aeruginosa) was “inactive” and the MIC (Cytospora mali) was “inactive”. For the same compound, the MIC (Vibrio parahaemolyticus) was “inactive”, the MIC (Aeromonas hydrophila) was “inactive” and the MIC [8] was “inactive”. For the same compound, the MIC [2] was “inactive”, the MIC [3] was “inactive” and the MIC (Vibrio harveyi) was “inactive”. For the same compound, the MIC [4] was 32 µg/mL (≈ 127 µM), the MIC [5] was “inactive” and the MIC [6] was “inactive”. For the same compound, the MIC (Fusarium graminearum) was “inactive”, the MIC (Vibrio vulnificus) was “inactive” and the MIC (Escherichia coli) was “inactive”. The MIC (Edwardsiella tarda) was “inactive”, the MIC (Penicillium digitatum) was “inactive” and the MIC (Bipolaris maydis) was 16 µg/mL (≈ 63.4 µM). The MIC (Alternaria solani) was “inactive”, the MIC (Micrococcus luteus) was “inactive” and the MIC (Bipolaris sorokiniana) was “inactive”. The MIC (Vibrio anguillarum) was “inactive” and the MIC [9] was “inactive”.
For C=C1CC[C@H](C(C)C)[C@H]2C=C(C(=O)O)C[C@@H](O)[C@H]12, the MIC (Fusarium solani) was “inactive”, the MIC (Pseudomonas aeruginosa) was “inactive” and the MIC (Cytospora mali) was “inactive”. For the same compound, the MIC (Vibrio parahaemolyticus) was “inactive”, the MIC (Aeromonas hydrophila) was “inactive” and the MIC [1] was 64 µg/mL (≈ 256 µM). For the same compound, the MIC [2] was “inactive”, the MIC [3] was “inactive” and the MIC (Vibrio harveyi) was “inactive”. The MIC [4] was 32 µg/mL (≈ 128 µM), the MIC [5] was 1 µg/mL (≈ 3.99 µM) and the MIC [6] was “inactive”. For the same compound, the MIC (Fusarium graminearum) was “inactive”, the MIC (Vibrio vulnificus) was “inactive” and the MIC (Escherichia coli) was “inactive”. The MIC (Edwardsiella tarda) was “inactive”, the MIC (Penicillium digitatum) was 16 µg/mL (≈ 63.9 µM) and the MIC (Bipolaris maydis) was “inactive”. For the same compound, the MIC (Alternaria solani) was “inactive”, the MIC (Micrococcus luteus) was “inactive” and the MIC (Bipolaris sorokiniana) was “inactive”. For the same compound, the MIC (Vibrio anguillarum) was “inactive” and the MIC [9] was “inactive”.
For C[C@H](CO)[C@H]1CCc2coc3cc(C(=O)O)cc1c23, the MIC (Fusarium solani) was 32 µg/mL (≈ 123 µM), the MIC (Pseudomonas aeruginosa) was 8 µg/mL (≈ 30.7 µM) and the MIC (Cytospora mali) was “inactive”. For the same compound, the MIC (Vibrio parahaemolyticus) was 32 µg/mL (≈ 123 µM), the MIC (Aeromonas hydrophila) was 64 µg/mL (≈ 246 µM) and the MIC [8] was “inactive”. The MIC [2] was 4 µg/mL (≈ 15.4 µM), the MIC [3] was “inactive” and the MIC (Vibrio harveyi) was 16 µg/mL (≈ 61.5 µM). The MIC [4] was 2 µg/mL (≈ 7.68 µM), the MIC [5] was 4 µg/mL (≈ 15.4 µM) and the MIC [6] was “inactive”. The MIC (Fusarium graminearum) was “inactive”, the MIC (Vibrio vulnificus) was “inactive” and the MIC (Escherichia coli) was 16 µg/mL (≈ 61.5 µM). For the same compound, the MIC (Edwardsiella tarda) was “inactive”, the MIC (Penicillium digitatum) was 8 µg/mL (≈ 30.7 µM) and the MIC (Bipolaris maydis) was “inactive”. For the same compound, the MIC (Alternaria solani) was 32 µg/mL (≈ 123 µM), the MIC (Micrococcus luteus) was “inactive” and the MIC (Bipolaris sorokiniana) was 8 µg/mL (≈ 30.7 µM). For the same compound, the MIC (Vibrio anguillarum) was “inactive” and the MIC [9] was “inactive”.
In the case of CC(C)[C@H]1CCc2coc3cc(C(=O)O)cc1c23, the MIC (Fusarium solani) is reported as 4 µg/mL (≈ 16.4 µM), the MIC (Pseudomonas aeruginosa) is reported as 8 µg/mL (≈ 32.7 µM) and the MIC (Cytospora mali) is reported as 16 µg/mL (≈ 65.5 µM). The MIC (Vibrio parahaemolyticus) was 4 µg/mL (≈ 16.4 µM), the MIC (Aeromonas hydrophila) was 8 µg/mL (≈ 32.7 µM) and the MIC [1] was 64 µg/mL (≈ 262 µM). For the same compound, the MIC [2] was 1 µg/mL (≈ 4.09 µM), the MIC [3] was 16 µg/mL (≈ 65.5 µM) and the MIC (Vibrio harveyi) was 8 µg/mL (≈ 32.7 µM). The MIC [4] was 1 µg/mL (≈ 4.09 µM), the MIC [5] was 4 µg/mL (≈ 16.4 µM) and the MIC [6] was 8 µg/mL (≈ 32.7 µM). For the same compound, the MIC (Fusarium graminearum) was 8 µg/mL (≈ 32.7 µM), the MIC (Vibrio vulnificus) was 64 µg/mL (≈ 262 µM) and the MIC (Escherichia coli) was 8 µg/mL (≈ 32.7 µM). For the same compound, the MIC (Edwardsiella tarda) was “inactive”, the MIC (Penicillium digitatum) was 8 µg/mL (≈ 32.7 µM) and the MIC (Bipolaris maydis) was “inactive”. The MIC (Alternaria solani) was 4 µg/mL (≈ 16.4 µM), the MIC (Micrococcus luteus) was 32 µg/mL (≈ 131 µM) and the MIC (Bipolaris sorokiniana) was 1 µg/mL (≈ 4.09 µM). The MIC (Vibrio anguillarum) was “inactive” and the MIC [7] was 2 µg/mL (≈ 8.19 µM).
